Hits are enriched below; roughly 2% of the tested compounds scored in any of these assays.
SR-BI HDL uptake: blocks mouse SR-BI lipid uptake from DiI-HDL; ldlA[mSR-BI] CHO cells, DiI-HDL uptake fluorescence, 3 h; 0.96% of 320,000 active; Q61009; inhibition, % at 12.5 µM;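 active = mean replicate inhibition of at least 70% and a set share of replicates each scoring 70 or more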
Xi reactivation: reactivates the inactive X chromosome in mouse fibroblasts; XiGFP mouse fibroblasts, % GFP-positive cells imaging, 3 d; cells co-treated with 5-aza-dC sensitizer; scaled so ellipticine positive control = 100%; activation, % at 7.58 µM; 0.055% of 360,000 active; AID 743238;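 active = mean normalized replicate activation at least 10% and every replicate at or above 10%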
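Material: SV40-immortalized XiGFP fibroblast cells, line 68-5-11 | Buffer or medium: DMEM containing 5-aza-dC | Dosing: One concentration, pinned | Times: 3 d treatment, 15 min room-temperature fixation | Controls: Ellipticine 6 µM positive control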
NSD2 HMT inh: inhibitors of human histone methyltransferase NSD2; O96028; NSD2 peptide methylation, AlphaScreen, 120 min; inhibition, % at 12.5 µM; 0.54% of 310,000 active; in the data active = inhibition above about 50%
sPLA2-III inh: Blocks human group III sPLA2 activity | AID 743126 | 0.56% of 370,000 active | Q9NZ20 | inhibition, % at 12.2 µM | QFRET BODIPY PC-A2 liposome hydrolysis, fluorescence;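 active = inhibition above mean plus 3 SD of compounds lying within the high and low control bounds, cut at about 19% in these data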
SR-BI DiI-HDL act: activators of SR-BI mediated HDL lipid uptake. CHO ldlA[mSR-BI] cells, DiI-HDL uptake fluorescence, 3 h; 100 = double the neutral-control signal. activation, % at 12.5 µM. 0.096% of 320,000 active. AID 504775;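 active = mean replicate activation of at least 60% and every replicate at or above 60%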
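Material: SR-BI-overexpressing, LDLR-lacking CHO cells | Dosing: Single compound concentration, delivered by pin transfer | Probe or stimulus: Labelled HDL, 10 µg/mL | Signal: Bottom-read cell fluorescence after medium removal, ex 550/em 595 nm | Schedule: 3 h, 37 °C | Evaluation: HDL uptake via cellular fluorescence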
ARNT TACC3 PPI: disrupts binding between human ARNT and TACC3 | 0.66% of 390,000 active | AlphaScreen His-ARNT PAS-B/GST-TACC3 binding, luminescence; TACC3 fragment carries E629A point mutation | inhibition, % at 9.99 µM | Q9Y6A5;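 active = mean inhibition of replicates at least 50% and at least half of replicates each reaching 50%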
Numbers stand for hits; i = inactive; nt = no result shown.

SMILES	SR-BI HDL uptake	Xi reactivation	NSD2 HMT inh	sPLA2-III inh	SR-BI DiI-HDL act	ARNT TACC3 PPI
CC1(C(=O)Nc2cccc(C#N)c2)CCN1C(=O)C1(c2ccccc2)CC1 (centres undefined)	nt	i	i	i	nt	nt
Cn1cc(C(=O)N/N=C/c2c(O)ccc3ccccc23)ccc1=O	102	i	i	i	i	i
COc1ccc(Cl)cc1Nc1nc(-c2sc(NC(=O)CC(C)C)nc2C)cs1	i	i	nt	i	i	nt
COc1cccc(OCC(=O)Nc2ccccc2NC(C)=O)c1	i	nt	i	i	i	i
CCc1cc2c(COC(=O)c3cc(S(=O)(=O)N4CCOCC4)ccc3F)cc(=O)oc2cc1O	78	i	i	i	i	i
CN(c1ccccc1)c1ccc(/C=C(/CCC(=O)O)c2nc3ccccc3s2)cc1[N+](=O)[O-]	i	i	nt	20	i	i
CCCCCCNC(=O)O[C@H]1C[C@@H]2C(=O)N(c3ccccc3)C(=O)[C@@H]2[C@@H]2CN(S(=O)(=O)c3ccc(C)cc3)C[C@]12O	nt	i	nt	i	nt	nt
O=C(NC1CCN(Cc2ccccc2)CC1)C1CCN(S(=O)(=O)c2cccc3cccnc23)CC1	i	i	nt	i	i	i
Cc1cccc(-n2c(SCC(=O)N3CC(=O)Nc4ccccc43)nc3ccccc3c2=O)c1C	i	i	i	i	i	nt
O=C1CSC(=S)N1/N=C/c1cccnc1	i	i	i	i	i	39
CCOC(=O)N1CCN(c2cc(NCCC(=O)O)c3c4c(onc24)-c2ccccc2C3=O)CC1	i	nt	nt	nt	i	58
Cc1nn2c(=O)c(NC(=O)c3ccc(Cl)cc3)cnc2s1	i	i	i	i	i	i
COc1ccccc1C(=O)NC(=S)/C=C1/N(C)c2ccccc2C1(C)C	i	i	i	20	i	i
C[C@H]1CN([C@@H](C)CO)C(=O)c2ccccc2-c2ccccc2CO[C@@H]1CN(C)CC1CC1	nt	i	nt	nt	nt	i
CO[C@@H]1CN(C)C(=O)c2ccc(NC(=O)C3CC3)cc2OC[C@@H](C)N(C(=O)Cc2ccccn2)C[C@H]1C	nt	i	nt	nt	nt	i
O=C(Cc1ccc(NC(=O)C2CCCN(C(=O)C3CCCC3)C2)cc1)Nc1cccc(C(=O)N2CCCC2)c1 (centres undefined)	75	i	nt	i	i	i
CC1(O)CC(c2ccc(Cl)cc2)=NN1C(=O)c1ccc([N+](=O)[O-])cc1 (centres undefined)	89	i	i	i	i	i
NCCc1c(-c2ccccc2)n(-c2ccccc2)c2ccccc12	i	i	60	i	i	nt
CC(=O)Nc1cccc(-c2csc(Nc3ncccn3)n2)c1	nt	i	i	i	nt	nt
Cc1ccc(Nc2nc(N)nc(CN3CCN(C)CC3)n2)cc1	i	nt	i	i	i	i
COc1ccc(-c2cc(C(=O)Nc3ccccc3O)c3ccccc3n2)cc1OC	i	i	i	i	i	i
C=CCNC(=S)NNC(=O)c1cccn(Cc2ccc(Cl)cc2)c1=O	i	nt	i	i	i	52
O=C(Nc1ccc(-c2nc3ccccc3o2)cc1)c1ccc(N2CCOCC2)c([N+](=O)[O-])c1	81	nt	i	i	i	i
COc1cc2c(cc1NC(=O)c1ccncc1)oc1ccccc12	78	nt	i	nt	i	i
CSCCCNC(=O)c1cn(C(C)c2ccccc2)nn1 (centres undefined)	nt	nt	i	i	nt	nt
SMILES	SR-BI HDL uptake	Xi reactivation	NSD2 HMT inh	sPLA2-III inh	SR-BI DiI-HDL act	ARNT TACC3 PPI
Cc1c(O)ccc(/C(Cc2ccc3ccccc3n2)=N\O)c1O	i	nt	i	i	i	i
O=C(C[C@H]1C/C=C\C[C@@H](Cc2ccc(F)cc2)C(=O)OC[C@@H](Cc2c[nH]c3ccccc23)NC1=O)NCCO	i	i	nt	i	i	nt
Cc1csc(NC(=O)c2ccc(C)c([N+](=O)[O-])c2)n1	nt	i	i	i	nt	i
COc1ccc(Nc2sc(C(=O)c3ccc(Cl)cc3)c(N)c2C(=O)Nc2ccccc2OC)cc1	93	nt	i	i	i	i
CC(C)(C)C(=O)N1CCN(c2ccc([N+](=O)[O-])c(-n3nc(-c4ccccc4)c4ccccc4c3=O)c2)CC1	i	i	i	i	i	i
CC1C/C(=N\NC(N)=S)c2cc(Cl)ccc2S1 (centres undefined)	80	i	i	i	i	i
COc1ccc(OC)c(/C=N\NC(=O)c2ccc(-c3ccccc3)cc2)c1	78	i	i	i	nt	i
Nc1nc(SCC(=O)Nc2ccc(Cl)c(S(=O)(=O)N3CCOCC3)c2)n[nH]1	nt	i	i	i	nt	i
CC1CCCC(C)N1C(=O)COc1ccc(C(=O)Nc2ccccc2N2CCOCC2)cc1 (centres undefined)	82	i	i	i	i	i
CCc1c(C(=O)N/N=C/c2sccc2C)nnn1-c1nonc1N	77	i	i	i	i	i
Nc1c(Cl)cc(C2=NCCn3nc4ccccc4c32)cc1Cl	73	i	nt	i	i	i
N#Cc1ccc(-c2csc(NNC(=O)c3ccccc3)n2)cc1	i	nt	nt	39	i	i
O=[N+]([O-])c1cccc(-c2cc(-c3cc(Br)ccc3O)[nH]n2)c1	86	i	i	i	i	nt
COc1ccc(C(=O)N/N=C/c2c(C)nn(-c3ccccc3)c2OC)cc1	71	i	i	i	i	i
CC(C)=NNc1ncnc2nc[nH]c12	i	i	i	i	i	72
COc1cc(C)c(NC(=O)c2cccc(S(=O)(=O)N3CCCC3)c2)cc1OC	85.6	i	i	i	i	nt
Cc1ccnc(NC(=S)NC(=O)c2ccco2)c1	i	i	i	i	64	i
CCC(=O)Nc1nnc(-c2ccccn2)o1	i	i	i	i	i	48
CCOC(=O)c1ccc(NC(=O)Nc2ccc(OC)c(OC)c2)cc1	i	nt	nt	i	i	i
CCOc1ccc(NC(=O)CN(C)C(=O)c2n[nH]c(=O)c3ccccc23)cc1OCC	i	i	i	i	i	i
COc1ccc(C2/C=C\CN(C(=O)NC(C)C)CC(=O)N2Cc2ccc(F)cc2)cc1 (centres undefined)	i	i	nt	i	i	nt
COc1ccc(NC(=O)C(CC(C)C)NC(=O)C2CCC(C)CC2)c(OC)c1 (centres undefined)	72.2	i	nt	i	i	i
Cc1cc(C(=O)Nc2sc3c(c2C#N)CCCCC3)cs1	79	nt	i	nt	i	i
O=C(Cc1ccc(NC2=NC3CS(=O)(=O)CC3S2)cc1)Nc1ccc(F)cc1 (centres undefined)	i	i	nt	i	i	i
CCn1c(COc2ccc(C)cc2)nnc1SCC(=O)Nc1ccc(C(=O)OC)cc1	nt	nt	i	i	nt	nt
O=S(=O)(c1cccc(-c2csc(-c3ccccc3)n2)c1)N1CCOCC1	i	nt	i	i	i	i
Cc1ccc(NS(=O)(=O)c2cccc(C(=O)N/N=C/c3c(C)nn(-c4ccccc4)c3N3CCCC3)c2)c(C)c1	74	i	i	i	i	i
Cc1oc(C(C)(C)C)cc1C(=O)N1CCN(c2ncccc2C(F)(F)F)CC1	i	i	i	i	i	i
CCOc1ccc2ccccc2c1/C=N\NC(=O)c1ccc([N+](=O)[O-])cc1	78	i	i	i	i	i
COc1cccc(Nc2nc(-c3cccc(N4C(=O)c5ccccc5C4=O)c3)cs2)c1	91	nt	i	i	i	i

Source: PubChem BioAssay (several laboratories)
